Screening data (PubChem BioAssay)
RGS4 act = RGS4 potentiation or activation; HEK293 M3R/inducible RGS4, carbachol calcium flux Fluo4; stronger effect = lower value; B-score at 10 µM; 310,000 tested, 0.92% active; AID 463111;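 active = B-score of the integrated calcium signal more than 4 SD below the library mean, with starting fluorescence not abnormally high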;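 note: negative B-score means reduced calcium response which marks RGS4 activation or potentiation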
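test system = M3R-expressing HEK293 line, RGS4 induced by doxycycline | probe or stimulus = carbachol at ECmax as muscarinic agonist stimulus | timing = dye loading 30 min 37 °C, buffer rest 30 min RT | signal = calcium dye Fluo4 fluorescence | evaluation = B score from integrated fluorescence ratio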
RGS4 block = inhibitors of human RGS4. HEK293 M3R/RGS4 inducible, Fluo-4 calcium flux; stronger effect = higher value; triggered by carbachol at its EC20. B-score at 10 µM. P49798. 310,000 tested, 0.45% active;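 active = B-score, a plate-corrected calcium signal, over three deviations above library mean, with baseline fluorescence within five deviations of library mean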;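 note: RGS4 expression induced by doxycycline in cells with stable M3 receptor; B-score is computed from the integrated fluorescence ratio over baseline after carbachol; higher B-score means a larger calcium signal and so more RGS4 inhibition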
Target sequence (P49798 whole entry, looked up): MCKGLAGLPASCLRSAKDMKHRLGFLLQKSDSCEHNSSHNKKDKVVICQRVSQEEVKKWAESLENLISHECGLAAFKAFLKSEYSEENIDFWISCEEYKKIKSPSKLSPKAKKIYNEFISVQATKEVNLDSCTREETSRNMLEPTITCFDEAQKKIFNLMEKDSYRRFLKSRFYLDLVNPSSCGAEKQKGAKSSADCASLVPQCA
MrgX1 agonist = activates human MrgX1 receptor signaling | AID 588627 | 310,000 tested, 0.44% active | MrgX1-HEK293 cells, Fluo-4 calcium fluorescence, agonist mode; stronger effect = higher value | B-score at 10 µM;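 active = calcium response B-score plate-corrected fluorescence ratio at least 3 library SD, with starting fluorescence B-score inside 5 SD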
Target sequence (Q96LB2 whole entry, looked up): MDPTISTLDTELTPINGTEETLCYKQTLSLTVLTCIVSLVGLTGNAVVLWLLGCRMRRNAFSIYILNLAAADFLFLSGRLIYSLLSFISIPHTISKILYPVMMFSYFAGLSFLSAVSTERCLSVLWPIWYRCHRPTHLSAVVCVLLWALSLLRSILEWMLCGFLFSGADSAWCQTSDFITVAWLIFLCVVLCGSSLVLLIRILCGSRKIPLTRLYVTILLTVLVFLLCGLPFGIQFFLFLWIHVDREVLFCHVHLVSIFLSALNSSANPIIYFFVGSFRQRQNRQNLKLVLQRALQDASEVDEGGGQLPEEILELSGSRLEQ
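Test system: Stable human MrgX1 HEK293 cell line | Schedule: Overnight plating before 1 h dye loading | Read-out basis: Baseline-normalised fluorescence change ratio, B-scored | Detection: Kinetic calcium dye fluorescence, Fluo-4 NW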
MrgX1 antagonist = human MrgX1 receptor antagonism, primary screen; Q96LB2; MRGX1-HEK293 calcium flux, Fluo-4, BAM8-22 antagonism; stronger effect = lower value; B-score at 10 µM; 310,000 tested, 1.3% active; AID 588676;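 active = calcium-response B-score plate-corrected more than 3 library SD below zero, starting fluorescence within 5 deviations, no agonist response on first addition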;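 note: peak minus trough fluorescence over baseline after final BAM8-22 challenge near maximal dose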
MrgX1 PAM = human MrgX1 positive allosteric modulation, primary screen. MrgX1-HEK293, Fluo-4 calcium flux, FDSS; stronger effect = higher value. B-score at 10 µM. Q96LB2. 310,000 tested, 0.63% active;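 active = plate-corrected calcium response at least 3 library SD above typical, normal starting fluorescence, not activating the receptor alone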;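 note: compound read alongside a low EC10 to EC30 dose of BAM8-22 agonist; peak minus trough fluorescence over baseline measured at the second addition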
RGS4 inh valid = RGS4 inhibitor validation; shares compounds with RGS4 block; HEK293 M3R/RGS4, carbachol calcium Fluo-4 fluorescence; carbachol added at its EC20; 0 = buffer wells, 100 = carbachol control; calcium response, % at 10 µM; 1,700 tested, 65% active;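 active = duplicate-averaged calcium response above the buffer-only control mean plus 5 SD of those controls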;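 note: integrated fluorescence ratio F max minus min over baseline F0; higher response in RGS4-induced cells means RGS4 inhibition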
RGS4 uninduced = non-induced cell nonspecific activity of RGS4 inhibitors | 1,900 tested, 20% active | activity (percent), % at 10 µM | HEK293 M3R non-induced, carbachol calcium Fluo-4; submaximal (EC20) carbachol stimulus; buffer wells 0%, carbachol control wells 100% | shares compounds with RGS4 block; call rule not given here;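 note: RGS4 induction absent so cells express M3R without RGS4; higher means more calcium signal and flags a non-specific hit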
M3R basal Ca ctr = signal in non-induced cells without carbachol, RGS4 inhibitor counter-screen. 1,900 tested, 22% active. calcium response (agonist-mode artifact), % at 10 µM. shares compounds with RGS4 block. HEK293 M3R/RGS4 non-induced, Fluo-4 calcium, no carbachol; normalised: buffer wells 0%, carbachol wells 100%;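 active = duplicate-averaged calcium rise in uninduced cells above buffer wells' mean plus 5 SD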
Of the large screens only hits and unclear results are named; the others gave an inactive call (follow-up assays come after a bar, where shown). The list is not random: actives were taken first. Their share in the collection is about 3.5%.

COCCNC(=O)c1cc(-c2ccc(OC)c(OC)c2)on1	none
O=S(=O)(Nc1ccc(S(=O)(=O)Nc2nccs2)cc1)c1ccc2c(c1)OCCO2	none | RGS4 inh valid inactive | RGS4 uninduced inactive | M3R basal Ca ctr inactive
CC(NC(=O)c1ccccc1)C(=O)N/N=C/c1ccccc1 (centres undefined)	none
COc1cc(/C=C2\SC(=Nc3ccc(N4CCOCC4)cc3)N(C)C2=O)ccc1OC(C)C(=O)O (centres undefined)	RGS4 block 6.1 | RGS4 inh valid 7.5% | RGS4 uninduced inactive | M3R basal Ca ctr inactive
CCOc1ccc(OCC(=O)OCC(=O)N(CC(C)C)c2c(N)n(Cc3ccccc3)c(=O)[nH]c2=O)cc1	none
Cc1ccc(NC(=O)c2nc[nH]c2C(=O)N[C@@H](C)c2ccccc2)cc1	RGS4 block 5.65 | RGS4 inh valid 29.0% | RGS4 uninduced inactive | M3R basal Ca ctr inactive
Cc1cc(-c2csc(NC(=O)c3ccc(=O)[nH]c3)n2)c(C)n1Cc1ccccc1	none
Cc1cccc(-c2nnc(SCC(=O)N3CCCC3)o2)c1	none
COc1ccc2[nH]c(=O)c(CN(C3CCCCC3)C(c3nnnn3Cc3ccco3)C(C)C)cc2c1 (centres undefined)	RGS4 block 7.6, MrgX1 antagonist -4.5 | RGS4 inh valid 7.5% | RGS4 uninduced inactive | M3R basal Ca ctr 24%
COc1cc(OC)c(C2N(C)c3ccccc3N2C)cc1OC	none
CN1C[C@H](C(=O)NC2(C)OC3(O)[C@@H]4CCCN4C(=O)[C@H](Cc4ccccc4)N3C2=O)CC2c3cccc4[nH]cc(c34)C[C@H]21 (some centres undefined)	none
c1ccc(C(c2ccccc2)c2noc(CN3CCN(C4CCCC4)CC3)n2)cc1	none
O=C1Nc2ccc(Br)cc2/C1=C/C(=O)c1ccc2c(c1)OCO2	RGS4 block 6.1, MrgX1 antagonist -5 | RGS4 inh valid inactive | RGS4 uninduced 41% | M3R basal Ca ctr inactive
CCOC(=O)[C@@H]1[C@H]2COc3ccc(Br)cc3[C@@H]2N2C(=O)N(c3ccc(Cl)cc3)C(=O)[C@]12C	none | RGS4 uninduced inactive | M3R basal Ca ctr inactive
CCCOc1ccc(C(=O)CCN2CCCCC2)cc1	none | RGS4 inh valid inactive | RGS4 uninduced inactive | M3R basal Ca ctr 12%
O=C(CCSc1ccccn1)c1ccccc1	RGS4 block 5.7 | RGS4 inh valid 5.0% | RGS4 uninduced 36% | M3R basal Ca ctr 18%
COCCCN1C(=O)/C(=C\c2ccc3c(c2)OCO3)C(C(=O)OC)=C1C	none
ON=C1c2cc(OCCN3CCCCC3)ccc2-c2ccc(OCCN3CCCCC3)cc21	none
O=C(Nc1cnc2ccccn2c1=O)c1ccc(Cl)cc1	RGS4 block 4.85 | RGS4 inh valid inactive | RGS4 uninduced inactive | M3R basal Ca ctr inactive
COc1nc(NCCc2ccc(OC)c(OC)c2)nc(OC)n1	none
CCOc1ccc2nc(C)cc(Nc3cccc([N+](=O)[O-])c3)c2c1	none
COC(=O)c1ccc(COc2ccccc2/C=C(\C#N)C(=O)Nc2ccccc2C)cc1	none | RGS4 inh valid inactive | RGS4 uninduced inactive | M3R basal Ca ctr inactive
Cc1ccc(/C=C2/NC(=O)N(Cc3ccccc3)C2=O)o1	RGS4 block 5.04 | RGS4 inh valid inactive | RGS4 uninduced inactive | M3R basal Ca ctr 35.5%
Cc1ccc(S(=O)(=O)NNC(=O)c2ccncc2)cc1	none
CCCOc1ccc(N2C(=O)CC(S/C(N)=N/N=C(\C)c3cccs3)C2=O)cc1 (centres undefined)	none | RGS4 uninduced inactive | M3R basal Ca ctr inactive
Cc1ccc(C(CC(=O)c2ccc(Cl)cc2)C(=O)O)cc1 (centres undefined)	none
COCCN(C(=O)COC(=O)CSc1ccc(Cl)cc1)c1c(N)n(Cc2ccccc2)c(=O)[nH]c1=O	none
O=C(/C=C/c1cccnc1)c1ccccc1O	RGS4 block 8.84 | RGS4 inh valid 37.0% | RGS4 uninduced 63.0% | M3R basal Ca ctr 8.5%
CC1=CC(=C(C#N)C#N)c2ccccc2N1C	none
CCN(CC)CCN(Cc1cc2cc3c(cc2[nH]c1=O)OCO3)C(=S)NCCCOC	none
Cc1cc(C)c2nc(SCC(=O)NNC(=O)c3ccco3)c(C)cc2c1	none
COc1cc(/C=N/NC(=O)C(N)=O)ccc1OC(=O)c1cccs1	none
Cc1ccc(/C=C2/NC(=O)N(Cc3ccc(Br)cc3)C2=O)o1	none | RGS4 inh valid inactive | RGS4 uninduced inactive | M3R basal Ca ctr 22%
Cc1cc(C)c(S(=O)(=O)Nc2cccc(S(=O)(=O)NC3=NCCC3)c2)c(C)c1	RGS4 block 4.8 | RGS4 inh valid inactive | RGS4 uninduced inactive | M3R basal Ca ctr inactive
Cc1ccc(S(=O)(=O)NCC(=O)N2CCCC2C(=O)O)cc1 (centres undefined)	none
Cc1cc(C)n(CC(O)Cn2c3ccc(Br)cc3c3cc(Br)ccc32)c(=O)n1 (centres undefined)	RGS4 block 7.79 | RGS4 inh valid 27.0% | RGS4 uninduced inactive | M3R basal Ca ctr inactive
O=S(=O)(Nc1ncccn1)c1ccc(F)cc1	none
COc1ccc(N2C(=O)C3ON(C4SC(=S)N(C)C4(C)C)C(c4ccc([N+](=O)[O-])cc4)C3C2=O)cc1 (centres undefined)	none
C=CCNC(=S)NNc1nc2c(c(=O)[nH]1)C1(CCCCC1)Cc1ccccc1-2	RGS4 block 10.7 | RGS4 inh valid 34.0% | RGS4 uninduced inactive | M3R basal Ca ctr inactive
COc1ccccc1CNC(=O)CN(c1ccc(C)cc1)S(=O)(=O)c1c(C)nn(C)c1C	none
CCOC(=O)c1sc2nc(CSc3ccccc3)nc(N3CCC(C(N)=O)CC3)c2c1C	none
O=C(/C=C/c1cccnc1)c1ccc(O)cc1	RGS4 block 5.2 | RGS4 inh valid 15.0% | RGS4 uninduced inactive | M3R basal Ca ctr inactive
CCC(=O)NC(=S)Nc1ccc(NC(=O)c2ccc(C)c([N+](=O)[O-])c2)cc1	none
CNC(=O)c1nnsc1S(=O)c1ccc(Cl)cc1 (centres undefined)	RGS4 block 7.3 (no result: MrgX1 agonist, MrgX1 antagonist, MrgX1 PAM) | RGS4 inh valid 30% | RGS4 uninduced inactive | M3R basal Ca ctr 14%
Cc1c(C#N)c(O)n(CCO)c(=O)c1N=Nc1ccc2c(c1)COC2=O	RGS4 block 5.2 | RGS4 inh valid inactive | RGS4 uninduced inactive | M3R basal Ca ctr 18%
CN(C)C(CNC(=O)c1cc(Br)ccc1Cl)c1ccco1 (centres undefined)	none
